Measured values reported in ChEMBL document CHEMBL1124637, “Synthesis and antiviral activity of several 2,5'-anhydro analogues of 3'-azido-3'-deoxythymidine, 3'-azido-2',3'-dideoxyuridine, 3'-azido-2',3'-dideoxy-5-halouridines, and 3'-deoxythymidine against human immunodeficiency virus and Rauscher-murine leukemia virus” (J Med Chem, 1989).

Tests used:
[1] = Ratio of TICD50 to that of IC50 of human immunodeficiency virus (HIV-1); type: functional; parameters: reference not given here
[2] = system: Rauscher murine leukemia virus; assay: Concentration of compound required to inhibit 50% of host cell replication of Rauscher-Murine leukemia virus; type: functional
[3] = system: CCRF-CEM; assay: Concentration of compound required to inhibit 50% of host cell replication of human immunodeficiency virus in CEM-F cells; type: functional
[4] = system: CCRF-CEM; assay: Concentration of compound required to inhibit 50% of viral replication of human immunodeficiency virus in CEM-F cells; type: functional, cell-based
[5] = Ratio of TICD50 to that of IC50 of Rauscher-Murine leukemia virus (R-MuLv); type: functional; parameters: reference not given here
[6] = system: Rauscher murine leukemia virus; assay: Concentration of compound required to inhibit 50% of viral replication of Rauscher-Murine leukemia virus; type: functional, organism-based
[7] = system: Rauscher murine leukemia virus; assay: Cytotoxic concentration of compound required to inhibit 50% of host cell replication of Rauscher-Murine leukemia virus; type: functional
[8] = Metabolic stability (Half life) at pH-2.0 was evaluated; type: ADME
Outline: (§1)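 Chemical (non-enzymatic) stability. Each compound at 2 mg/mL was incubated in 0.01 N HCl (pH 2.0) at 37 °C. Aliquots taken at various times were run on reverse-phase C-18 HPLC with a linear 0–30% CH3CN gradient into 0.01 M ammonium acetate (pH 5.5) over 30 min, with UV detection at 254 nm. Remaining anhydro compound, released parent nucleoside and pyrimidine base were quantified, and the half-life was derived.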

[9] = Metabolic stability (Half life)of the compound at pH-7.4 was evaluated; type: ADME
Outline: (§2)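 Compound at 2 mg/mL held at 37 °C in phosphate-buffered saline, pH 7.4, with no enzymes present. At various times, aliquots were analysed by reverse-phase C-18 HPLC with a linear 0–30% CH3CN gradient into 0.01 M ammonium acetate (pH 5.5) over 30 min, monitored by UV at 254 nm. Intact anhydro compound, generated parent nucleoside and pyrimidine base were measured, and the half-life was derived.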

[10] = Metabolic stability (Half life) at pH-7.4 was evaluated; type: ADME; outline: as §2
[11] = Metabolic stability (Half life)of the compound at pH-2.0 was evaluated; type: ADME; details: read-out: T1/2 h/; outline: as §1

[N-]=[N+]=N[C@H]1C[C@H]2O[C@@H]1COC1NC(=O)C(I)=CN12 (stereo partly specified)
Ratio [1]: 7
TCID50 [2]: >277 µM
CC50 (50% host cell growth inhibition) [3]: 194 µM
IC50 [4]: 27.1 µM
Ratio [5]: 16
IC50 [6]: 17.7 µM

CC1=CN2C(NC1=O)OC[C@@H]1CC[C@H]2O1 (stereo partly specified)
Ratio [1]: 7
CC50 (50% host cell growth inhibition) [3]: 346 µM
TCID50 [7]: >480 µM
IC50 [4]: 48 µM
Ratio [5]: 1
IC50 [6]: > 480 µM
half-life [8]: 0.00381 h
half-life [9]: 84.3 h

[N-]=[N+]=N[C@H]1C[C@H](n2cc(Br)c(=O)[nH]c2=O)O[C@@H]1CO
Ratio [1]: 15
TCID50 [2]: >301 µM
CC50 (50% host cell growth inhibition) [3]: 127 µM
IC50 [4]: 8.73 µM
Ratio [5]: 1309
IC50 [6]: 0.23 µM

Cc1cn([C@H]2C[C@H](N=[N+]=[N-])[C@@H](CO)O2)c(=O)[nH]c1=O [ZIDOVUDINE]
Ratio [1]: 290
TCID50 [2]: >400 µM
IC50 [4]: 0.1 µM
Ratio [5]: 17391
IC50 [6]: 0.023 µM

[N-]=[N+]=N[C@H]1C[C@H](n2ccc(=O)[nH]c2=O)O[C@@H]1CO [NAVURIDINE]
Ratio [1]: 60
TCID50 [2]: >395 µM
TCID50 [3]: 166 µM
IC50 [4]: 2.76 µM
Ratio [5]: 3
IC50 [6]: 138 µM

CC1=CN2C(NC1=O)OC[C@H]1O[C@@H]2C[C@@H]1N=[N+]=[N-] (stereo partly specified)
Ratio [1]: 179
TCID50 [2]: >400 µM
CC50 (50% host cell growth inhibition) [3]: >100 µM
IC50 [4]: 0.56 µM
Ratio [5]: 1481
IC50 [6]: 0.27 µM
half-life ([8]; read-out: T1/2 h/): 0.492 h
half-life [10]: > 75 h

[N-]=[N+]=N[C@H]1C[C@H](n2cc(I)c(=O)[nH]c2=O)O[C@@H]1CO
Ratio [1]: 12
TCID50 [2]: >264 µM
CC50 (50% host cell growth inhibition) [3]: 153 µM
IC50 [4]: 12.6 µM
Ratio [5]: 1257
IC50 [6]: 0.21 µM

[N-]=[N+]=N[C@H]1C[C@H]2O[C@@H]1COC1NC(=O)C(Br)=CN12 (stereo partly specified)
Ratio [1]: 6
TCID50 [2]: >319 µM
CC50 (50% host cell growth inhibition) [3]: 168 µM
IC50 [4]: 28 µM
Ratio [5]: 20
IC50 [6]: 16.1 µM
half-life [8]: 0.238 h
half-life [10]: 60.5 h

Cc1cn([C@H]2CC[C@@H](CO)O2)c(=O)[nH]c1=O
Ratio [1]: 631
TCID50 [2]: >442 µM
IC50 [4]: 0.38 µM
Ratio [5]: 1
IC50 [6]: > 442 µM

[N-]=[N+]=N[C@H]1C[C@H]2O[C@@H]1COC1NC(=O)C=CN12 (stereo partly specified)
Ratio [1]: 20
CC50 (50% host cell growth inhibition) [3]: >100 µM
IC50 [4]: 4.95 µM
half-life [11]: 0.188 h
half-life [10]: 120 h

CC1=CN([C@H]2C[C@H](N=[N+]=[N-])[C@@H](CO)O2)C(N)NC1=O (stereo partly specified)
Ratio [1]: 39
TCID50 [2]: >376 µM
CC50 (50% host cell growth inhibition) [3]: 470 µM
IC50 [4]: 12 µM
Ratio [5]: 3
IC50 [6]: 114 µM
half-life [8]: 2.33 h
half-life [9]: > 168 h
